Each structure is given as a SMILES string. Active and inactive are the calls of the source. The rule behind the calls is not given here.

Data set [1] deals with HEK-293T. The experiment in a line: Inhibition of HIF1 transactivation activity in HEK293T cells transfected with pGL3-5HRE-VEGF-luciferase at 0.01 to 1 uM incubated for 24 hrs under hypoxia condition by luciferase reporter gene assay. It counts as cell-based. Conditions: Homo sapiens. The essentials:
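HEK-293T cells were seeded at 5 × 10³/well, left 24 h, then co-transfected with a 5×HRE (human VEGF promoter) firefly luciferase plasmid and a pRL-SV40 Renilla plasmid. Cells were exposed to hypoxia (1% O₂) with serially diluted compound (0, 0.01, 0.1, 1 μM) for 24 h, with 10 μM 17-AAG as reference. Dual-Glo readout, with firefly normalized to Renilla. Three independent experiments.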
For orientation: A reporter such as luciferase makes a cellular process visible.

Data set [2] has as its system Lewis lung carcinoma cell line. The experiment in a line: animal or person. Type of data set: functional. The conditions noted are these: Mus musculus, ip, read-out: TGI.
Data set [3] concerns Lewis lung carcinoma cell line. Briefly: Antitumor activity against mouse LLC cells allografted in C57BL/6J mouse assessed as inhibition of tumor growth at 5 mg/kg, ip dosed every 3 days for 17 days starting from 2 days after inoculation and co-treated with 5 mg/kg, ip EGFR inhibitor gefitinib relative to control. Type of data set: functional. Conditions: read-out: TGI. The procedure, abridged: (§1)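 Male C57BL/6 mice, 5−6 weeks old, were given LLC cells (2 × 10⁵ in 200 μL serum-free medium) s.c. into the dorsal flanks on Day 0. From day 2, groups of n = 5 received 5 mg/kg i.p. […]. Tumor size was measured three times a week and tumor weight at sacrifice. Statistics were versus the vehicle control.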

Data set [4] concerns Lewis lung carcinoma cell line. Briefly: Antitumor activity against mouse LLC cells allografted in C57BL/6J mouse assessed as reduction tumor weight at 5 mg/kg, ip dosed every 3 days for 17 days starting from 2 days after inoculation relative to control. It counts as functional, organism-based. The essentials: as §1
Data set [5] relates to Lewis lung carcinoma cell line. Briefly: Antitumor activity against mouse LLC cells allografted in C57BL/6J mouse assessed as reduction of tumor weight at 5 mg/kg, ip dosed every 3 days for 17 days starting from 2 days after inoculation and co-treated with 5 mg/kg, ip EGFR inhibitor gefitinib relative to control. It counts as functional, organism-based. The essentials:
as §1

Data set [6] can be described thus: Toxicity in C57BL/6J mouse allografted with mouse LLC cells assessed as effect on body weight at 5 mg/kg, ip dosed every 3 days for 17 days starting from 2 days after inoculation. It counts as organism-based, Lewis lung carcinoma. The conditions noted are these: in vivo. The procedure, abridged:
as §1

Data set [7] in a line: Toxicity in C57BL/6J mouse allografted with mouse LLC cells assessed as effect on body weight at 5 mg/kg, ip dosed every 3 days for 17 days starting from 2 days after inoculation and co-treated with 5 mg/kg, ip EGFR inhibitor gefitinib. Type of data set: organism-based, Lewis lung carcinoma. Conditions: in vivo. The essentials:
as §1

Turning to `C=CCN1[C@H](c2ccc(O[C@H](C)C(=O)c3ccc(OC)c(OC)c3)c(OC)c2)CC[C@H]1c1ccc(O[C@H](C)C(=O)c2ccc(OC)c(OC)c2)c(OC)c1`, in data set [1], the inhibition entry is “inactive”.

On to `COc1ccc(C(=O)[C@@H](C)Oc2ccc([C@@H]3C[C@@H](C)[C@@H](c4ccc(O[C@H](C)C(=O)c5ccc(OC)c(OC)c5)c(OC)c4)O3)cc2OC)cc1OC`, for which the inhibition entry in data set [1] is “Dose-dependent effect”.

`COc1ccc(C(=O)[C@@H](C)Oc2ccc([C@@H]3CC[C@@H](c4ccc(O[C@H](C)C(=O)c5ccc(OC)c(OC)c5)c(OC)c4)O3)cc2OC)cc1OC`: in data set [1], the inhibition result is “Dose-dependent effect”.

For `COc1ccc(C(=O)[C@@H](C)Oc2ccc([C@@H]3CCC[C@H](c4ccc(O[C@H](C)C(=O)c5ccc(OC)c(OC)c5)c(OC)c4)O3)cc2OC)cc1OC`, in data set [1], the inhibition entry is “inactive”.

For `COc1ccc([C@@H](O)[C@@H](C)Oc2ccc([C@H]3O[C@H](c4ccc(O[C@H](C)[C@H](O)c5ccc(OC)c(OC)c5)c(OC)c4)[C@H](C)[C@H]3C)cc2OC)cc1OC`, in data set [1], the inhibition result is “Active”. The inhibition in vivo at 5 mg/kg in data set [2] was determined as 30%; in data set [3], 80%. Further, the outcome in data set [4] and in data set [5] was Active. For the same compound, the Activity entry in data set [6] and in data set [7] was “Non-Toxic” in each case.

With `COc1ccc(C(=O)[C@@H](C)Oc2ccc(-c3cccc(-c4ccc(O[C@H](C)C(=O)c5ccc(OC)c(OC)c5)c(OC)c4)c3)cc2OC)cc1OC`, in data set [1], the inhibition entry is “inactive”.

With `COc1ccc(C(=O)[C@H](C)Oc2ccc(/C=C/c3ccc(O[C@H](C)C(=O)c4ccc(OC)c(OC)c4)c(OC)c3)cc2OC)cc1OC`, in data set [1], the inhibition result is “inactive”.

Turning to `COc1cc2ncnc(Nc3ccc(F)c(Cl)c3)c2cc1OCCCN1CCOCC1`, the result in data set [4] was Active.

As to `COc1ccc(C(=O)[C@@H](C)Oc2ccc(C3=C(c4ccc(O[C@H](C)C(=O)c5ccc(OC)c(OC)c5)c(OC)c4)CCC3)cc2OC)cc1OC`, in data set [1], the inhibition result was “inactive”.

Turning to `COc1ccc(C(=O)[C@@H](C)Oc2ccc(-c3cccc(-c4ccc(O[C@H](C)C(=O)c5ccc(OC)c(OC)c5)c(OC)c4)n3)cc2OC)cc1OC`, the inhibition result in data set [1] is “inactive”.

As to `COc1ccc(C(=O)[C@@H](C)Oc2ccc(CC3(Cc4ccc(O[C@H](C)C(=O)c5ccc(OC)c(OC)c5)c(OC)c4)SCCCS3)cc2OC)cc1OC`, in data set [1], the inhibition result is “inactive”.

Consider `COc1ccc(C(=O)[C@@H](C)Oc2ccc([C@@H]3CC[C@@H](c4ccc(O[C@H](C)C(=O)c5ccc(OC)c(OC)c5)c(OC)c4)N3)cc2OC)cc1OC`, for which the inhibition result in data set [1] was “Dose-dependent effect”.
